A selection: hits, their analogues and other compounds. The true share with any hit is near 1.3%.
CASP6 VEID inh – blocks human caspase-6 cleavage activity; P55212; purified caspase-6, Z-VEID-R110 cleavage fluorescence; inhibition, % at 12.5 µM; 0.53% of 350,000 active; AID 686996;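 active means mean inhibition across replicates at least about 35%, with every replicate also reaching that limit, limit read from the data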;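 further: 0% = median of neutral control wells and 100% = no fluorescence left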
Target sequence (P55212 24-179 limits assumed): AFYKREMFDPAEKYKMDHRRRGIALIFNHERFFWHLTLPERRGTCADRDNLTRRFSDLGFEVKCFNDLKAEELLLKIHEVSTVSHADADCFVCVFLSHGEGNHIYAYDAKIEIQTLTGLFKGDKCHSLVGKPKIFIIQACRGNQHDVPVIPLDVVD
Target sequence (P55212 194-293 limits assumed): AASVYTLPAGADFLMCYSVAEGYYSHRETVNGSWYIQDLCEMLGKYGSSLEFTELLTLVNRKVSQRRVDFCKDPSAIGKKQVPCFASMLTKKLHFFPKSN
TDP2 inh – blocks human TDP2 phosphodiesterase activity; O95551; recombinant TDP2, T5PNP hydrolysis, p-nitrophenol absorbance 415 nm; inhibition, % at 12.8 µM; 0.34% of 370,000 active; AID 720702;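 active means inhibition above the mean of all tested compounds plus 3 SD, set per campaign, cut at about 25% in these data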;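 further: 0% = DMSO with enzyme and 100% = buffer with substrate but no TDP2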
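Assay system: recombinant human TDP2 / Reagent: T5PNP substrate at 5 mM, a TopII-DNA adduct mimic / Measured by: epi absorbance from released p-nitrophenol / Evaluation: % inhibition relative to enzyme-containing and enzyme-free wells / Control set: enzyme-free and DMSO wells / Replicates: each compound tested once, singlicate / Schedule: enzyme reaction with compound for 2 h at 37 °C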
LEDGF integ inh – blocks HIV-1 LEDGF/p75-dependent DNA integration; AID 743269; TR-FRET IN-LEDGF/p75 DNA integration, Eu/Cy5; inhibition, % at 3.7 µM; 0.64% of 370,000 active;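 active means inhibition above the screen-wide mean plus 3 SD, cut at about 13% in these data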;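 further: signal is the Cy5 over europium emission ratio at 671 and 618 nm; 0% = plate median of compound wells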
UCH37 inh – blocks the human deubiquitinase UCH37; inhibition, % (test concentration not listed); Q9Y5K5; 0.33% of 330,000 active; AID 588478; purified proteasome/UCH37, Ub-AMC cleavage fluorescence;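 active means mean inhibition over replicate wells above about 20%, limit read from the data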;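 further: 0% = compound-free wells with enzyme and 100% = wells lacking proteasome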
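Material: human UCH37 enzyme supplied as purified proteasome complex / Amount: 0.15 nM proteasome as dispensed / Buffer or medium: pH 7.4 Tris-HCl (50 mM) with ovalbumin, ATP-MgCl2, DTT / Times: preincubation 30 min, reaction 25 min, room temperature / Technique: AMC fluorescence from Ub-AMC cleavage, excitation 355 nm, emission 460 nm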
NSD2 inh – inhibitors of human histone methyltransferase NSD2; NSD2 peptide methylation, AlphaScreen, 120 min; 0.54% of 310,000 active; inhibition, % at 12.5 µM; O96028; AID 743445; in the data active means inhibition above about 50%
* marks the source's active call; other numbers are inactive results; nt = no result given.

SMILES	CASP6 VEID inh	TDP2 inh	LEDGF integ inh	UCH37 inh	NSD2 inh
O=C(O)c1ccccc1NS(=O)(=O)c1ccc(NN=Cc2cccc(Cl)c2)c([N+](=O)[O-])c1	62.4*	-6.0	1.7	15.7	2.2
CC(=O)C1=C(O)C(=O)N(CCN(C)C)C1c1ccc(Cl)cc1 (configuration not stated)	nt	-4.8	1.0	24.4*	0.2
CCC(COC(=O)c1ccccc1)Oc1cc(NCc2ccccc2)c2ncn(C(C)C)c2c1 (configuration not stated)	nt	36.0*	6.7	-0.2	nt
CC(C)(C)c1cc[n+](-c2[nH]c(=O)sc2C=N/N=C(\[O-])c2ccccc2)cc1	nt	nt	nt	21.2*	nt
CC(=NNc1nc2c(s1)CCCC2)c1ccc(Cl)cc1	nt	nt	nt	-2.9	nt
COC(=O)CNC(=O)c1cccs1	nt	-7.9	3.2	0.1	1.9
COc1ccc(OC)c(NC(=O)C(C)N2c3cccc4cccc(c34)S2(=O)=O)c1 (configuration not stated)	3.2	-14.7	29.8*	-24.7	3.5
Cc1ccccc1NC(=O)C1CCCN(S(=O)(=O)c2cnc[nH]2)C1 (configuration not stated)	91.1*	8.2	2.7	9.3	nt
COc1ccc(CC(=O)Nc2nc3ccccc3[nH]2)cc1	-2.0	-0.9	4.0	2.6	0.4
COc1cc(/C=C2/C(=O)c3cccc([N+](=O)[O-])c3C2=O)c(Br)cc1O	nt	6.2	3.8	8.4	54.6*
NC(=O)NN=Cc1ccc(-c2ccc([N+](=O)[O-])cc2)o1	nt	nt	nt	11.4	nt
O=C(O)CCCCCNC(=O)/C=C/c1ccco1	8.2	8.1	-1.7	3.5	-2.9
COc1ccc(Cl)cc1S(=O)(=O)n1cnc2ccccc21	nt	3.0	0.9	0.4	-1.5
CCC(C)(C)NC(=O)CN(C(=O)CNS(=O)(=O)c1ccc(F)cc1)c1ccc2c(c1)OCCO2	47.4*	1.2	-0.7	1.1	nt
CC(=NO)c1no[n+]([O-])c1C(C)=NO	nt	nt	nt	5.4	nt
CC[n+]1ccccc1/C=C/c1ccc(N(C)C)cc1	-10.5	-17.4	-7.6	20.8*	11.2
CCOc1cc(/C=C2/NC(=O)NC2=O)cc(Br)c1OCc1ccc(C(=O)O)cc1	43.2*	5.4	3.0	3.3	1.4
O=C(/C=C\c1ccco1)NC(=S)Nc1ccccc1O	49.1*	1.4	9.1	6.8	nt
Cc1ccc(/C=C2\C(=O)ON=C2c2ccccc2)o1	-0.5	4.3	1.4	8.5	-1.0
CCN(CC)C(=O)C1=C(C)NC(=S)NC1c1cccs1 (configuration not stated)	1.1	-4.5	4.4	26.9*	-2.1
O=C(O)c1ccc(Nc2ncnc3ccccc23)cc1	-3.1	14.9	-1.6	0.7	-2.1
Cc1cc(C)cc(NC(=S)N(CCCN2CCN(C)CC2)Cc2cccs2)c1	-3.7	3.3	-1.3	0.9	2.0
COc1ccc(OC)c(S(=O)(=O)NCC(c2cccs2)N2CCc3ccccc3C2)c1 (configuration not stated)	72.0*	5.0	-0.2	0.8	0.6
CCOc1ccc(-c2c(C(=O)NN=C(C)c3cccs3)nnn2-c2nonc2N)cc1	nt	nt	nt	-3.4	nt
Cn1c(=O)c2cc(NC(=S)NC3CC3)ccc2n1Cc1ccccc1	58.0*	3.8	1.3	nt	15.8
SMILES	CASP6 VEID inh	TDP2 inh	LEDGF integ inh	UCH37 inh	NSD2 inh
Br/C(C=Nn1cnnc1)=C\c1ccccc1	nt	nt	nt	1.2	nt
O=C1CC(NS(=O)(=O)c2cc(F)ccc2F)CN1c1cccc(F)c1 (configuration not stated)	37.3*	4.8	0.3	2.7	-0.4
C[N+](C)(C)CCCCCC(=O)C=NO	nt	nt	nt	3.9	nt
Cc1ccc(NC(=O)c2ocnc2C)cc1Cl	58.6*	nt	nt	0.8	-4.1
O=C(CSc1nc2ccccc2[nH]1)NN=C/C=C\c1ccccc1[N+](=O)[O-]	nt	nt	nt	2.3	nt
COc1ccc(C(=O)Nc2cc(C(=O)O)cc(C(=O)O)c2)cc1Cl	81.6*	-4.5	-2.1	5.0	3.0
C=CCOC(=O)C1=C[C@@H](c2ccc(C(F)(F)F)cc2)C[C@@H](OCCCCO)O1	nt	-9.5	0.7	21.4*	nt
COc1cc(C=NNC(N)=S)ccc1OCC(=O)Nc1ccc(C)c(C)c1	nt	nt	nt	-8.7	nt
CN(C)/C=C/C(=O)c1ccc(-n2cccc2)cc1	7.3	-8.9	2.0	21.6*	9.9
O=C(CSc1nnc(-c2ccncc2)n1-c1ccccc1Cl)Nc1ccc(C(=O)O)cc1	1.1	8.6	-0.9	1.2	-2.5

Compound activity from PubChem BioAssay.
